Type in all cases: functional, organism-based
The subject of assay [1] is Streptococcus pneumoniae. In words: Antimicrobial activity against erythromycin-susceptible Streptococcus pneumoniae ATCC 49619 by broth microdilution method. Put shortly: (§1)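 MIC by broth microdilution following NCCLS recommendations. Strains used as erythromycin-susceptible clinical or reference isolates: S. pneumoniae ATCC 49619 and 07H252, S. pyogenes 07U084 and 07U086. Resistant comparison strains came from MOHNARIN, China. Value reported as minimum inhibitory concentration.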
Background: Broth dilution looks for growth in wells or tubes with falling amounts of substance.

Assay [2] concerns Streptococcus pneumoniae. In words: Antimicrobial activity against erythromycin-susceptible Streptococcus pneumoniae 07H252 by broth microdilution method. Put shortly: as §1
For assay [3], the system named is Streptococcus pneumoniae. In words: Antimicrobial activity against erythromycin-resistant Streptococcus pneumoniae 07Z001 by broth microdilution method. Put shortly: (§2)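 MIC by broth microdilution as recommended by NCCLS. Strains are constitutively erythromycin-resistant clinical isolates supplied by the Ministry of Health National Antimicrobial Resistance Investigation Net (MOHNARIN, China).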

Assay [4] has as its system Streptococcus pneumoniae. In words: Antimicrobial activity against erythromycin-resistant Streptococcus pneumoniae 05Z006 by broth microdilution method. Put shortly:
as §2

The test system of assay [5] is Streptococcus pyogenes. In words: Antimicrobial activity against erythromycin-susceptible Streptococcus pyogenes 07U084 by broth microdilution method. Put shortly: as §1
In assay [6] the test system is Streptococcus pyogenes. In words: Antimicrobial activity against erythromycin-susceptible Streptococcus pyogenes 07U086 by broth microdilution method. Put shortly:
as §1

Assay [7] relates to Streptococcus pyogenes. In words: Antimicrobial activity against erythromycin-resistant Streptococcus pyogenes 07Z011 by broth microdilution method. Put shortly: as §2
In assay [8] the test system is Streptococcus pyogenes. In words: Antimicrobial activity against erythromycin-resistant Streptococcus pyogenes 07Z014 by broth microdilution method. Put shortly:
as §2

For assay [9], the system named is Streptococcus pyogenes. In words: Antimicrobial activity against erythromycin-resistant Streptococcus pyogenes 07Z016 by broth microdilution method. Put shortly: as §2

Each structure is given as a SMILES string. Activity calls are given as the source filed them. No cut-off for these calls is given here.

As to `CC[C@H]1OC(=O)[C@H](C)C(=O)[C@H](C)[C@@H](O[C@@H]2O[C@H](C)C[C@H](N(C)C)[C@H]2O)[C@@](C)(OC)C[C@@H](C)C(=O)[C@H](C)[C@H]2N(CCCSc3nc4ccc(OC)nc4[nH]3)C(=O)O[C@]12C`, the result in the assay on Streptococcus pneumoniae [1], with Streptococcus pneumoniae [2], in the assay on Streptococcus pneumoniae [3], with Streptococcus pneumoniae [4], in the assay with Streptococcus pyogenes [5] and with Streptococcus pyogenes [6] was Active. Moreover, the result with Streptococcus pyogenes [7], in the assay on Streptococcus pyogenes [8] and in the assay on Streptococcus pyogenes [9] was Active.
On to `CC[C@H]1OC(=O)[C@H](C)[C@@H](O[C@H]2C[C@@](C)(OC)[C@@H](O)[C@H](C)O2)[C@H](C)[C@@H](O[C@@H]2O[C@H](C)C[C@H](N(C)C)[C@H]2O)[C@](C)(OC)C[C@@H](C)C(=O)[C@H](C)[C@@H](O)[C@]1(C)O`, for which the result in the assay on Streptococcus pneumoniae [1], in the assay with Streptococcus pneumoniae [2], with Streptococcus pyogenes [5] and in the assay with Streptococcus pyogenes [6] was Active. Further, the outcome in the assay on Streptococcus pneumoniae [3], in the assay with Streptococcus pneumoniae [4], in the assay with Streptococcus pyogenes [7], in the assay with Streptococcus pyogenes [8] and in the assay with Streptococcus pyogenes [9] was inactive.
For `CC[C@H]1OC(=O)[C@H](C)[C@@H](O[C@H]2C[C@@](C)(OC)[C@@H](O)[C@H](C)O2)[C@H](C)[C@@H](O[C@@H]2O[C@H](C)C[C@H](N(C)C)[C@H]2O)[C@](C)(O)C[C@@H](C)CN(C)[C@H](C)[C@@H](O)[C@]1(C)O`, the outcome in the assay on Streptococcus pneumoniae [1], with Streptococcus pneumoniae [2], in the assay with Streptococcus pyogenes [5] and in the assay on Streptococcus pyogenes [6] was Active. Further, the result in the assay on Streptococcus pneumoniae [3], in the assay with Streptococcus pneumoniae [4], in the assay on Streptococcus pyogenes [7], in the assay on Streptococcus pyogenes [8] and in the assay with Streptococcus pyogenes [9] was inactive.
As to `CC[C@H]1OC(=O)[C@H](C)C(=O)[C@H](C)[C@@H](O[C@@H]2O[C@H](C)C[C@H](N(C)C)[C@H]2O)[C@](C)(OC)C[C@@H](C)C(=O)[C@H](C)[C@H]2N(CCCCn3cnc(-c4cccnc4)c3)C(=O)O[C@]12C`, the result in the assay with Streptococcus pneumoniae [1], with Streptococcus pneumoniae [2], in the assay with Streptococcus pneumoniae [3], in the assay on Streptococcus pneumoniae [4], in the assay with Streptococcus pyogenes [5] and in the assay on Streptococcus pyogenes [6] was Active. Also, the outcome with Streptococcus pyogenes [7], with Streptococcus pyogenes [8] and in the assay with Streptococcus pyogenes [9] was Active.
Regarding `CC[C@H]1OC(=O)[C@H](C)[C@@H](OC(=O)Cc2ccc3c(c2)OCO3)[C@H](C)[C@@H](O[C@@H]2O[C@H](C)C[C@H](N(C)C)[C@H]2O)[C@@](C)(OC)C[C@@H](C)C(=O)[C@H](C)[C@H]2N(CCCCSc3nc4ccc(OC)nc4[nH]3)C(=O)O[C@]12C`, the outcome in the assay on Streptococcus pneumoniae [1], in the assay on Streptococcus pneumoniae [2], with Streptococcus pneumoniae [3], with Streptococcus pneumoniae [4], in the assay on Streptococcus pyogenes [5] and in the assay with Streptococcus pyogenes [6] was Active. Moreover, the outcome in the assay with Streptococcus pyogenes [7], in the assay on Streptococcus pyogenes [8] and in the assay on Streptococcus pyogenes [9] was Active.
Take `CC[C@H]1OC(=O)[C@H](C)[C@@H](OC(=O)Cc2cccnc2)[C@H](C)[C@@H](O[C@@H]2O[C@H](C)C[C@H](N(C)C)[C@H]2O)[C@@](C)(OC)C[C@@H](C)C(=O)[C@H](C)[C@H]2N(CCCSc3nc4ccc(OC)nc4[nH]3)C(=O)O[C@]12C`: the result in the assay with Streptococcus pneumoniae [1], in the assay with Streptococcus pneumoniae [2], in the assay on Streptococcus pneumoniae [3], in the assay with Streptococcus pneumoniae [4], with Streptococcus pyogenes [5] and in the assay with Streptococcus pyogenes [6] was Active. In addition, the result in the assay with Streptococcus pyogenes [7], with Streptococcus pyogenes [8] and in the assay with Streptococcus pyogenes [9] was Active.
As to `CC[C@H]1OC(=O)[C@H](C)[C@@H](OC(=O)Cc2ccc3c(c2)OCO3)[C@H](C)[C@@H](O[C@@H]2O[C@H](C)C[C@H](N(C)C)[C@H]2O)[C@@](C)(OC)C[C@@H](C)C(=O)[C@H](C)[C@H]2N(CCCSc3nc4ccc(OC)nc4[nH]3)C(=O)O[C@]12C`, the outcome in the assay on Streptococcus pneumoniae [1], in the assay with Streptococcus pneumoniae [2], with Streptococcus pneumoniae [3], in the assay on Streptococcus pneumoniae [4], in the assay on Streptococcus pyogenes [5] and in the assay on Streptococcus pyogenes [6] was Active. Further, the outcome in the assay with Streptococcus pyogenes [7], in the assay on Streptococcus pyogenes [8] and in the assay with Streptococcus pyogenes [9] was Active.
`CC[C@H]1OC(=O)[C@H](C)[C@@H](OC(=O)Cc2cccnc2)[C@H](C)[C@@H](O[C@@H]2O[C@H](C)C[C@H](N(C)C)[C@H]2O)[C@@](C)(OC)C[C@@H](C)C(=O)[C@H](C)[C@H]2N(CCCCSc3nc4ccc(OC)nc4[nH]3)C(=O)O[C@]12C`: the result with Streptococcus pneumoniae [1], in the assay with Streptococcus pneumoniae [2], in the assay on Streptococcus pneumoniae [3], in the assay on Streptococcus pneumoniae [4], in the assay on Streptococcus pyogenes [5] and with Streptococcus pyogenes [6] was Active. Further, the outcome in the assay on Streptococcus pyogenes [7], in the assay on Streptococcus pyogenes [8] and in the assay on Streptococcus pyogenes [9] was Active.

The record behind these values is ChEMBL document CHEMBL1152401, “Synthesis of novel macrolide derivatives with imidazo[4,5-b]pyridinyl sulfur contained alkyl side chains and their antibacterial activity” (Bioorg Med Chem Lett, 2009).
